Results: PMC2034471 (Nucleic Acids Research, 2007)

Legend:
[1] = target: 35 bp Nick; assay: EMSA, 35 bp DNA with nick; format: binding; conditions: read-out: Kd, 35 bp Nick, without DTT, 50 mM Tris–HCl pH 8.0, 50 mM NaCl, 2 h at 22°C
Outline: (§1)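 35-mer substrates (ss, GT mismatch, nick, gap, 3′-biotinylated duplex) made by annealing oligonucleotides in 10 mM Tris–HCl pH 8, 1 mM EDTA, 200 mM NaCl: 90°C 10 min, then slow cooling. Annealing checked on native gels. 5′-32P kinase labelling at 25°C. Incubation 2 h at 22°C in 50 mM Tris–HCl pH 8.0, 50 mM NaCl, with or without 1 mM DTT. Native 6% gels; phosphor-screen quantification for affinity.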

[2] = aggregation / stability of Rad9 fragments in solution; format: physicochemical; conditions: after three days at 0.2 mM and 30°C; MES 50 mM, NaCl 50 mM, 2 mM TCEP, pH 6
[3] = test system: 146 bp double-stranded DNA; assay: EMSA, 146 bp ds DNA; format: binding; conditions: DNA 26 nM, 2- to 128-fold molar excess of protein
Outline: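 146 bp fragment made by PCR on a pUC(357.4) digest template and 5′-end labelled with 32P-ATP/T4 polynucleotide kinase at 37°C. Protein fragments incubated with labelled DNA for 2 h at 22°C in 50 mM Tris–HCl pH 8.0, 1 mM EDTA, 1 mM AEBSF, 1 mM DTT, 50 mM NaCl, 0.1% triton X-100. Resolved on pre-run 6% native polyacrylamide (29:1) in 0.5× TEG at 70 V. Complexes detected by autoradiography of dried gels at –80°C.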

[4] = target: 35 bp ss; assay: EMSA, 35 nt single-stranded DNA; format: binding; conditions: read-out: Kd, 35 bp ss, without DTT, 50 mM Tris–HCl pH 8.0, 50 mM NaCl, 2 h at 22°C
Outline: as §1

[5] = target: 35 bp double-stranded DNA; assay: EMSA, 35 bp ds DNA; format: binding; conditions: read-out: Kd, 35 bp ds, without DTT, 50 mM Tris–HCl pH 8.0, 50 mM NaCl, 2 h at 22°C, DNA 26 nM
[6] = target: 35 bp Gap; assay: EMSA, 35 bp DNA with gap; format: binding; conditions: read-out: Kd, 35 bp Gap, without DTT, 50 mM Tris–HCl pH 8.0, 50 mM NaCl, 2 h at 22°C
Outline: as §1

[7] = test system: 35 bp ds with a 3′ terminal biotin; assay: EMSA, 35 bp ds DNA with one 3′ terminal biotin; format: binding
Outline: as §1

[8] = target: 211 bp double-stranded DNA; assay: EMSA, 211 bp ds DNA; format: binding; conditions: read-out: Kd, 211 bp ds, with 1 mM DTT, 50 mM Tris–HCl pH 8.0, 50 mM NaCl, 0.1% triton X-100, 2 h at 22°C, phosphor screen
Outline: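 211 bp fragment PCR-amplified from a DraI/BamHI digest of pUC(357.4) and 5′-32P end-labelled with T4 kinase at 37°C. Binding ran 2 h at 22°C in Tris–HCl pH 8.0 buffer with EDTA, AEBSF, 1 mM DTT, 50 mM NaCl and 0.1% triton X-100. Gels were 6% native polyacrylamide in 0.5× TEG at 70 V. Dried gels went onto a phosphor screen, and radioactive signals were quantified for affinity.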

[9] = ref [23]; cited from earlier work
[10] = target: 35 bp mismatch GT; assay: EMSA, 35 bp DNA with GT mismatch; format: binding; conditions: read-out: Kd, 35 bp mismatch GT, without DTT, 50 mM Tris–HCl pH 8.0, 50 mM NaCl, 2 h at 22°C
Outline: as §1

B1: ScRad9[754–947]: fragment 754–947 of Saccharomyces cerevisiae Rad9, tandem tudor domain (protein)
chain: GKDSKEQSYVFPEGIRTADNSFLSKDDIIFGNAVWCQYTWNYKFYPGILLEVDTNQDGCWIYFETGRSLTKDEDIYYLDIRIGDAVTFDGNEYVVVGLECRSHDLNIIRCIRGYDTVHLKKKNASGLLGKRTLIKALSSISLDLSEWAKRAKIILEDNEKNKGDAYRYLRHPIRGRKSMTNVLSPKKHTDDEKD
- Kd [1]: 620 ± 60 nM
- fraction of fragment aggregated [2]: 50%
- interaction with 146 bp ds DNA by gel retardation [3]: forms complexes
- Kd [4]: 2500 ± 180 nM
- Kd [5]: 960 ± 80 nM
- Kd [6]: 960 ± 130 nM
- effect of biotin on affinity for the oligonucleotide ([7]; 35 bp ds, biotinylated at one or two 3′-OH ends, no streptavidin): does not modify the affinity
- Kd ([7]; read-out: Kd, 35 bp ds with a 3′ terminal biotin, EMSA, with 1 mM DTT, 50 mM Tris–HCl pH 8.0, 50 mM NaCl, 2 h at 22°C): 830 ± 50 nM
- Kd [8]: 500 ± 70 nM
- heat transition midpoint [9]: 52 °C
- Kd [10]: 890 ± 70 nM
